# Results reported in the array DNA melting data of Ke et al. (doi:10.1101/2024.01.08.574731).
# Experiments:
# [1] = melting temperature; fluorescence melt of hairpins on a sequencing array, two-state fit, raised by 9.35 °C to match UV melts; settings: sodium 0.088 M
# How it was run: (§1)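 Folding enthalpy and melting temperature come from bootstrapped two-state fits to Cy3 fluorescence of library hairpins carrying annealed Cy3 and quencher oligos on a sequenced MiSeq flow cell. Imaging was done in 50 mM Na-HEPES pH 8.0, 25 mM NaCl, stepping by 2.5 °C up to 60 °C, and signals were normalised to pre-quench Cy3 and to control constructs. Results of four replicates were combined by inverse variance, and fitted temperatures were raised by 9.35 °C to match UV melts.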
# [2] = folding enthalpy; higher = less favourable; fluorescence melt of hairpins on a sequencing array, two-state fit; settings: sodium 0.088 M
# How it was run: as §1
Sequence,Tm [1] [°C],folding enthalpy [2] [kcal/mol]
GGAGTCGGAAACAACTCC (((((.(....).))))),41.5,-32.6
GCATTGCGAAAGCACCGC ((..(((....)))..)),34.5,-10.7
AGGACGAAAGTCCT (((((....))))),68.5,-20.3
GGTTATGGAAACATAACC (((((((....))))))),55.6,-41.1
GATCTCTAGAGAGATC ((((((....)))))),51,-40.9
GAGTGTGGAAACACATTC ((.((((....)))).)),42.5,-17.6
GATCATGGAAATGATC ((((((....)))))),52.4,-36
GATCTTATAGAAGATC ((((((....)))))),39.5,-30
GCTTTGCGAAAGCAATGC ((.((((....)))).)),60.9,-27.5
GATCCAGAGATGGATC ((((((....)))))),52.3,-34.5
GCTAAGCGAAAGCCTCGC ((.(.((....)).).)),29,-10.7
GCGATGCGAAAGCTTGGC ((.(.((....)).).)),43.8,-15.1
GACCGTGCGAAAGCAGTC (((..(((....)))))),29.6,-11.4
GTGAGGGGAAACCCCCAC (((.(((....))).))),49.2,-31.5
GATCGGAGCCCCGATC ((((((....)))))),54.7,-32.6
GTTGTCGGAAACGACGAC ((.((((....)))).)),55.1,-24.8
GACACAGGAAACTGTACC (..((((....))))..),25.1,-11.1
GATCCTGCGAGGATC ((((((...)))))),53.9,-33.7
GATCACAAAGTGATC ((((((...)))))),61,-38.2
GGAAAGCGAAAGCTATCC (((.(((....))).))),47.2,-25.2
GATTTTGGAAACAAGATC (((.(((....))).))),33.6,-22.4
GATCGTCTCACGATC ((((((...)))))),57.4,-40.6
GTTGGCGAAAGCCTGAAC ((((((....)))..))),30.9,-8.07

Sequence,Tm [1] [°C],folding enthalpy [2] [kcal/mol]
GCACACGAAAGTGGTGC ((((((....))).))),59.6,-33
GCCTAGCGAAAGCTGTGC ((..(((....)))..)),41.2,-13
GTAAGCGAAAGCTTTAC ((((((....))).))),42,-12.9
GAATGGCGAAAGCCGTTC (((.(((....))).))),58.1,-22.4
GTAACACGAAAGTGGTAC (((.(((....))).))),55.1,-41.3
GGAAGAGGAAACTCTTTC (.(((((....))))).),37.3,-27
GCACTCGAAAGAGTATGC ((((((....)))..))),42.1,-16.2
GAGTGCGGAAACGCGTTC ((..(((....)))..)),34.3,-13
GCTTGGCGAAAGCGACGC ((.(.((....)).).)),45.5,-13.2
GAATGCGGAAACGCGTTC (((.(((....))).))),54.2,-37.5
GTAAGGACGAAAGTCTAC (((..(((....)))))),30.2,-8.78
GATCCCTAACGGGATC ((((((....)))))),57.6,-39.7
GCGTACAGACGC ((((....)))),51,-22.5
GAGGACACGAAAGTGCTC (((..(((....)))))),35.9,-14.4
GCATCGCGAAAGCCTTGC (((..((....))..))),38.3,-16.7
GACATGGCGAAAGCCGTC (((..(((....)))))),50.7,-10.1
ATCGTGAAAACGAT (((((....))))),49.5,-19.6
GAGAACCGAAAGGTACTC (((.(((....))).))),50.7,-34.9
GACTCTCCGAAAGGAGTC (((..(((....)))))),35.3,-9.54
GCTTCTGGAAACAGGAGC (((.(((....))).))),50.5,-37.5
GCGTCGCGAAAGCGCGGC ((..(((....)))..)),61.1,-12.6
GTTGCCGGAAACGGCGAC ((.((((....)))).)),64.1,-20.1
GGTTCGGGAAACCGAGTC (..((((....))))..),36.5,-13.1
